Compound activity: PubChem, Johns Hopkins Ion Channel Center
RGS4 inh: RGS4 inhibitors, primary screen, cell-based, HEK293 M3R inducible RGS4, calcium flux. hit rate 0.45% among 310,000. Regulator of G-protein signaling 4 (Homo sapiens), P49798. AID 463165, 2010. B-score at 10 µM. Fluo-4 calcium flux; active compounds read high; triggered by carbachol at its EC20;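 active = B-score, a plate-corrected calcium signal, over three deviations above library mean, with baseline fluorescence within five deviations of library mean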;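 note: RGS4 expression induced by doxycycline in cells with stable M3 receptor; B-score is computed from the integrated fluorescence ratio over baseline after carbachol; higher B-score means a larger calcium signal and so more RGS4 inhibition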
Target sequence (P49798 whole entry, looked up): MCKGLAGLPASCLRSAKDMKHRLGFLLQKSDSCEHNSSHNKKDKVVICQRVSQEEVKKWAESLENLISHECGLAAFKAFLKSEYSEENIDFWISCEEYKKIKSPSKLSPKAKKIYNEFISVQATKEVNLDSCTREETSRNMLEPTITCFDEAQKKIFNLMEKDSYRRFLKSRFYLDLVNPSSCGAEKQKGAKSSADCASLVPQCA
MrgX1 PAM: positive allosteric modulators of MrgX1, primary screen, HEK293 cells, Fluo-4 calcium flux; Mas-related G-protein coupled receptor member X1 (Homo sapiens), Q96LB2; FDSS; active compounds read high; B-score at 10 µM; hit rate 0.63% among 310,000; AID 588675, 2011;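 active = plate-corrected calcium response at least 3 library SD above typical, normal starting fluorescence, not activating the receptor alone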;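 note: compound read alongside a low EC10 to EC30 dose of BAM8-22 agonist; peak minus trough fluorescence over baseline measured at the second addition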
Target sequence (Q96LB2 whole entry, looked up): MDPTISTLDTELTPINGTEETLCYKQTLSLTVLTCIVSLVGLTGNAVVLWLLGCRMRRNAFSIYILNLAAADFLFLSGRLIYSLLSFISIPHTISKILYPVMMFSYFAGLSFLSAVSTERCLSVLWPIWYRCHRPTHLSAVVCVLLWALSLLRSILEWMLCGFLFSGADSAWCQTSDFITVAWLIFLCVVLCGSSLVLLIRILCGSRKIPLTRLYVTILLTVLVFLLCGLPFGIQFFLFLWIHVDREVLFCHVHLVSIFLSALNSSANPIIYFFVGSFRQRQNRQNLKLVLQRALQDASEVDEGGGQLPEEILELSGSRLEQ
RGS4 pot: RGS4 potentiators or activators, primary screen, cell-based, HEK293 M3R inducible RGS4, calcium flux; AID 463111, 2010; B-score at 10 µM; carbachol calcium flux Fluo4; active compounds read low; hit rate 0.92% among 310,000;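 active = B-score of the integrated calcium signal more than 4 SD below the library mean, with starting fluorescence not abnormally high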;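 note: negative B-score means reduced calcium response which marks RGS4 activation or potentiation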
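Assay system: Inducible-RGS4 HEK293 cells carrying M3 receptor | Schedule: Compound preincubation 20 min at room temperature before agonist | Signal: Kinetic calcium fluorescence imaging with Fluo4-AM dye, 2 µM | Read-out basis: B score from integrated fluorescence ratio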
MrgX1 ag: agonists of human MrgX1 receptor, primary screen, HEK293 cells, Fluo-4 calcium flux; Fluo-4 calcium fluorescence, agonist mode; active compounds read high; hit rate 0.44% among 310,000; AID 588627, 2011; Mas-related G-protein coupled receptor member X1 (Homo sapiens), Q96LB2; B-score at 10 µM;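 active = calcium response B-score plate-corrected fluorescence ratio at least 3 library SD, with starting fluorescence B-score inside 5 SD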
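Material: HEK293 cells stably expressing human MrgX1 receptor | Quantity: 15,000 cells per well | Times: Cells plated overnight, dye loaded 0.5 h 37 °C, 0.5 h room temperature | Measured by: Kinetic Fluo-4 NW fluorescence of intracellular calcium | Control set: Positive and negative controls per plate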
MrgX1 antag: antagonists of human MrgX1 receptor, primary screen, HEK293 cells, Fluo-4 calcium flux; Mas-related G-protein coupled receptor member X1 (Homo sapiens), Q96LB2; BAM8-22 antagonism; active compounds read low; B-score at 10 µM; hit rate 1.3% among 310,000;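 active = calcium-response B-score plate-corrected more than 3 library SD below zero, starting fluorescence within 5 deviations, no agonist response on first addition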;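 note: peak minus trough fluorescence over baseline after final BAM8-22 challenge near maximal dose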
RGS4 act valid: reduced carbachol calcium response, RGS4-induced M3R cells, confirmation, RGS4 activator project, cell-based, HEK293 M3R/RGS4 inducible, calcium flux, duplicate | carbachol calcium flux Fluo4 | shares compounds with RGS4 pot | inhibition, % at 10 µM | AID 602282, 2012 | hit rate 89% among 1,100;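 active = inhibition above 3 SD of the buffer control wells, cut at about 41% in these data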;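 note: signal is the integrated peak-minus-minimum Fluo4 fluorescence over baseline ratio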
RGS4 act ctr: RGS4 activator counter-screen hit in non-induced cells | hit rate 82% among 1,100 | HEK293 M3R non-induced RGS4, Fluo4 calcium flux; after carbachol challenge at its EC90 | AID 602283 | inhibition, % at 10 µM | shares compounds with RGS4 pot;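 active = inhibition exceeding 3 SD of buffer-only control wells, cut at about 26% in these data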;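 note: percent drop in integrated peak-minus-baseline over baseline Fluo4 ratio after carbachol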
The depositor's hits bear a star. Hits are enriched below; roughly 3.5% of the tested compounds scored in any of these assays.

Results for COc1ccc(C(=O)C2CN(C)CC2c2ccc(Cl)cc2)cc1 (configuration not stated) ?
RGS4 inh: inactive; MrgX1 PAM: inactive; RGS4 pot: -7.2*; MrgX1 ag: inactive; MrgX1 antag: inactive

How did CCN1CCC2(CC1)NC(=O)c1ccccc1O2 do in these assays?
RGS4 inh: inactive; MrgX1 PAM: inactive; RGS4 pot: inactive; MrgX1 ag: inactive; MrgX1 antag: inactive

What do the screens show for `COc1ccccc1N1C(=O)NC(=O)/C(=C\c2cnn(-c3ccccc3)c2)C1=O`?
RGS4 inh: inactive; MrgX1 PAM: inactive; RGS4 pot: inactive; MrgX1 ag: inactive; MrgX1 antag: inactive

Results for CN(C)CCSC1c2ccccc2CSc2ccccc21 (configuration not stated) ?
RGS4 inh: inactive; MrgX1 PAM: inactive; RGS4 pot: -9.1*; MrgX1 ag: inactive; MrgX1 antag: inactive

What do the screens show for `CCCn1ncc(CN2CCCC(C(=O)c3cccc(OC)c3)C2)c1C` (configuration not stated)?
RGS4 inh: inactive; MrgX1 PAM: inactive; RGS4 pot: -9.1*; MrgX1 ag: inactive; MrgX1 antag: inactive; RGS4 act valid: 91*; RGS4 act ctr: 70*

Results for O=C(C[N+]12CCC(CC1)C(C(O)(c1ccccc1)c1ccccc1)C2)c1ccc(Br)cc1 (configuration not stated) ?
RGS4 inh: inactive; MrgX1 PAM: inactive; RGS4 pot: -10*; MrgX1 ag: inactive; MrgX1 antag: inactive

What do the screens show for `CC(Cl)(Cl)/C(=N/P(=S)(N1CCOCC1)N1CCOCC1)N1CCOCC1`?
RGS4 inh: inactive; MrgX1 PAM: inactive; RGS4 pot: inactive; MrgX1 ag: inactive; MrgX1 antag: inactive

What do the screens show for `CCn1ccnc1CN1CCCC(C(=O)c2ccc(SC)cc2)C1` (configuration not stated)?
RGS4 inh: inactive; MrgX1 PAM: inactive; RGS4 pot: -10*; MrgX1 ag: inactive; MrgX1 antag: inactive; RGS4 act valid: 92*; RGS4 act ctr: 90*

Results for CCOC(=O)C(O)(c1ccc(N(C)C(=O)c2ccc(Cl)c(Cl)c2)cc1)C(F)(F)F (configuration not stated) ?
RGS4 inh: inactive; MrgX1 PAM: inactive; RGS4 pot: inactive; MrgX1 ag: inactive; MrgX1 antag: inactive

How did c1ccc(C(OCCN2CCNCC2)c2ccccc2)cc1 do in these assays?
RGS4 inh: inactive; MrgX1 PAM: inactive; RGS4 pot: -9.5*; MrgX1 ag: inactive; MrgX1 antag: inactive; RGS4 act valid: 92*; RGS4 act ctr: 74*

Results for OCC[N+]12CCC(CC1)C(C(O)(c1ccccc1)c1ccccc1)C2 (configuration not stated) ?
RGS4 inh: inactive; MrgX1 PAM: inactive; RGS4 pot: inactive; MrgX1 ag: inactive; MrgX1 antag: inactive

What do the screens show for `CCc1nc2ccccc2c(=O)n1-c1ccccc1[N+](=O)[O-]`?
RGS4 inh: inactive; MrgX1 PAM: inactive; RGS4 pot: inactive; MrgX1 ag: inactive; MrgX1 antag: inactive

What do the screens show for `CC(N)C(=O)c1ccco1` (configuration not stated)?
RGS4 inh: inactive; MrgX1 PAM: inactive; RGS4 pot: inactive; MrgX1 ag: inactive; MrgX1 antag: inactive

Results for COc1ccc(CN2C(=O)NC(=O)/C(=C\c3cccc(OC)c3OC)C2=O)cc1 ?
RGS4 inh: inactive; MrgX1 PAM: inactive; RGS4 pot: inactive; MrgX1 ag: inactive; MrgX1 antag: -5.5*

Results for OC(c1ccccc1)(c1ccc(Cl)cc1)C1CN2CCC1CC2 (configuration not stated) ?
RGS4 inh: inactive; MrgX1 PAM: inactive; RGS4 pot: -9.1*; MrgX1 ag: inactive; MrgX1 antag: inactive; RGS4 act valid: 78*; RGS4 act ctr: 57*

Results for CCCCn1c(=O)c(C(=O)NCc2ccccc2)c(O)c2ccccc21 ?
RGS4 inh: inactive; MrgX1 PAM: inactive; RGS4 pot: inactive; MrgX1 ag: inactive; MrgX1 antag: inactive

Results for O=C(c1ccc2c(c1)N(Cc1ccccc1)CCS2)N1CCC2(CC1)OCCO2 ?
RGS4 inh: inactive; MrgX1 PAM: inactive; RGS4 pot: inactive; MrgX1 ag: inactive; MrgX1 antag: inactive

What do the screens show for `CN1CCN(Cc2ccccc2Sc2ccccc2)CC1`?
RGS4 inh: inactive; MrgX1 PAM: inactive; RGS4 pot: -8.2*; MrgX1 ag: inactive; MrgX1 antag: inactive

Results for COc1cccc(C(=O)C2CN(C)CC2c2ccc(Cl)cc2)c1 (configuration not stated) ?
RGS4 inh: inactive; MrgX1 PAM: inactive; RGS4 pot: inactive; MrgX1 ag: inactive; MrgX1 antag: inactive

Results for C[N+]12CCC(CC1)C(=C(c1ccccc1)c1ccccc1)C2 ?
RGS4 inh: inactive; MrgX1 PAM: inactive; RGS4 pot: -8.8*; MrgX1 ag: inactive; MrgX1 antag: inactive

Results for CCc1ccc(N2C(=O)NC(=O)C(Cc3ccc(OC)cc3OC)C2=O)cc1 (configuration not stated) ?
RGS4 inh: inactive; MrgX1 PAM: inactive; RGS4 pot: inactive; MrgX1 ag: inactive; MrgX1 antag: inactive

How did Cn1cc(/C=C2\C(=O)NC(=O)N(c3ccccc3)C2=O)c2ccccc21 do in these assays?
RGS4 inh: inactive; MrgX1 PAM: inactive; RGS4 pot: -7.8*; MrgX1 ag: inactive; MrgX1 antag: inactive

What do the screens show for `CCC[N+]12CCC(CC1)C(=C(c1ccccc1)c1ccccc1)C2`?
RGS4 inh: inactive; MrgX1 PAM: inactive; RGS4 pot: -12*; MrgX1 ag: inactive; MrgX1 antag: inactive; RGS4 act valid: 90*; RGS4 act ctr: 64*

How did CCN1CCN(S(=O)(=O)c2cnc(Cl)c(Br)c2)CC1 do in these assays?
RGS4 inh: inactive; MrgX1 PAM: inactive; RGS4 pot: inactive; MrgX1 ag: inactive; MrgX1 antag: inactive
